Published values collected from several papers.
Protocols differ between the studies behind these lines.
FLT3 R834Q: Receptor-type tyrosine-protein kinase FLT3 (FLT3, Homo sapiens, UniProt P36888, R834Q)
FLT3 K663Q: Receptor-type tyrosine-protein kinase FLT3 (FLT3, Homo sapiens, UniProt P36888, K663Q)
FLT3 D835Y: Receptor-type tyrosine-protein kinase FLT3 (FLT3, Homo sapiens, UniProt P36888, D835Y)
FLT3 D835H: Receptor-type tyrosine-protein kinase FLT3 (FLT3, Homo sapiens, UniProt P36888, D835H)
FLT3: Receptor-type tyrosine-protein kinase FLT3 (FLT3, Homo sapiens, UniProt P36888)
FLT3 F691L/ITD: Receptor-type tyrosine-protein kinase FLT3 (FLT3, Homo sapiens, UniProt P36888, F691L/ITD)
FLT3 D835V/ITD: Receptor-type tyrosine-protein kinase FLT3 (FLT3, Homo sapiens, UniProt P36888, D835V/ITD)
FLT3 autoinhibited: Receptor-type tyrosine-protein kinase FLT3, autoinhibited (FLT3, Homo sapiens, UniProt P36888)
FLT3 N841I: Receptor-type tyrosine-protein kinase FLT3 (FLT3, Homo sapiens, UniProt P36888, N841I)

SMILES | target | test | conditions | remaining binding [%]
C[C@H](c1cccc(C#N)c1)n1cc(Cl)cc(C(N)=O)c1=N | FLT3 R834Q | cell-free assay, competition with immobilised ligand | 1 µM | 100
Nc1ncc2c(n1)-c1c([nH]c3ccc(C#CC4CC4)cc13)CCCC2 | FLT3 K663Q | binding, competition with immobilised ligand | 1 µM | 77
NS(=O)(=O)c1cc(NC(=O)C2(c3ccccc3Cl)CC2)ccc1Oc1cccc(Cl)c1 | FLT3 D835Y | cell-free assay, competition with immobilised ligand | 1 µM | 100
O=C(Nc1c[nH]nc1C(=O)NC1CCNCC1)c1cc(F)cc(F)c1 | FLT3 D835Y | binding, competition with immobilised ligand | 1 µM | 89
O=C(c1ccc(Nc2ncc(Cl)c(-c3cc4ccccc4s3)n2)cc1)N1CCC(N2CCCC2)CC1 | FLT3 D835H | binding, competition with immobilised ligand | 1 µM | 2.4
CN(CCCC(F)(F)F)c1nccc(-c2cnn3ncccc23)n1 | FLT3 D835Y | binding | 1 µM | 76
C[C@@H]1CN(c2ccc3ncc(-c4ccc5[nH]nc(C6CC6)c5c4)n3n2)C[C@H](C)O1 | FLT3 | binding, competition with immobilised ligand | 50 nM | 31
O=C(NCCCN1CCOCC1)c1ccc(Nc2ncc(Cl)c(-c3ccc(Cl)s3)n2)cc1 | FLT3 D835Y | binding, competition with immobilised ligand | 1 µM | 1.8
O=C(NC1CCC1)c1ccc2nc(-c3cccc(NS(=O)(=O)NCCN4CCCCC4)c3)cn2c1 | FLT3 F691L/ITD | cell-free assay, competition with immobilised ligand | 10 µM | 80
COc1ccnn2ncc(-c3ccnc(N(C)C)n3)c12 | FLT3 D835Y | binding | 1 µM | 97
FC(F)(F)c1ccc2c(c1)nc(-c1cccnc1)n2C1CC1 | FLT3 | cell-free assay, competition with immobilised ligand | 1 µM | 93
COc1ncc2cc3ccccc3nc2c1C#N | FLT3 D835H | cell-free assay, competition with immobilised ligand | 5 µM | 89
CN(C)c1ncnc(-c2ccc3nc(Nc4cc(CN5CCN(C(=O)CC(F)(F)F)CC5)ccn4)[nH]c3c2)c1Cl | FLT3 D835H | cell-free assay, competition with immobilised ligand | 1 µM | 42
O=C(NCCCN1CCOCC1)c1ccc(Nc2nccc(-c3cc4ccccc4s3)n2)cc1 | FLT3 K663Q | binding, competition with immobilised ligand | 1 µM | 35
c1cncc(-c2cccc(Nc3nccc(NC4CCCCC4)n3)c2)c1 | FLT3 D835H | binding, competition with immobilised ligand | 10 µM | 1.6
FC(F)(F)Oc1cccc(-c2cnc3ccc(-c4ccncc4)nn23)c1 | FLT3 | cell-free assay, competition with immobilised ligand | 5 µM | 3.6
CN(C)C(=O)Cn1cc(-c2nc(C3(c4ccc(-c5cnc(N)nc5)cc4)CC3)no2)cn1 | FLT3 D835V/ITD | cell-free assay, competition with immobilised ligand | 1 µM | 89
CN1CCN(c2ccc(Nc3nccc(-c4ccccc4)n3)cc2C(F)(F)F)CC1 | FLT3 K663Q | binding | 10 µM | 0.35

SMILES | target | test | conditions | remaining binding [%]
C=CC(=O)N1CCC(C(=O)NCC(=O)N2CCN(c3nc(-c4cnc(N)nc4C(F)F)nc(N4CCOCC4)n3)CC2)CC1 | FLT3 autoinhibited | binding, competition with immobilised ligand | 1 µM | 99
CN(C)c1ncc(F)c(-c2cnn3ncccc23)n1 | FLT3 autoinhibited | binding | 1 µM | 72
CO[C@@H](C)c1c(Nc2ccc([C@H](N(C)C(=O)C3CCS(=O)(=O)CC3)C(F)(F)F)cc2)cnc2cc(Cl)nn12 | FLT3 D835Y | cell-free assay, competition with immobilised ligand | 1 µM | 59
CN(C)c1nccc(-c2cnn3ncccc23)n1 | FLT3 D835Y | binding | 1 µM | 100
Cc1c(C(=O)O)cc(-c2ccc(C3CCNCC3)cc2)c2ccc(-c3ccc(C(F)(F)F)cc3)cc12 | FLT3 | binding, competition with immobilised ligand | 1 µM | 100
N[C@H]1CCN(c2nccc(-c3cnn4ncccc34)n2)C1 | FLT3 N841I | binding | 1 µM | 84
O=C(NCC1CCOCC1)c1n[nH]cc1NC(=O)c1c(F)cccc1F | FLT3 N841I | binding, competition with immobilised ligand | 1 µM | 100
C[C@@H](c1ccc(-n2cnc3c(N)ncnc32)cc1)N1CCc2nn(C)c(Cc3ccccc3)c2C1=O | FLT3 R834Q | binding, competition with immobilised ligand | 0.1 µM | 88
CCN1CCN(Cc2ccc(C(=O)Nc3ccc(C)c(Oc4ccc5c(c4)CC(=O)N5)c3)cc2C(F)(F)F)CC1 | FLT3 R834Q | binding, competition with immobilised ligand | 1 µM | 100
O=C(c1ccc(Nc2nccc(-c3cc4ccccc4s3)n2)cc1)N1CCC(N2CCCC2)CC1 | FLT3 D835Y | binding, competition with immobilised ligand | 1 µM | 28
CN(c1nccc(-c2cnn3ncccc23)n1)C1CC1 | FLT3 R834Q | binding | 1 µM | 100
Cc1cnc(Nc2ccc(C(=O)N3CCC(N4CCCC4)CC3)cc2)nc1-c1cc2ccccc2s1 | FLT3 F691L/ITD | binding, competition with immobilised ligand | 1 µM | 18
COc1cnc(Nc2cccc(S(N)(=O)=O)c2)nc1N1CCN(c2ccccc2)CC1 | Receptor-type tyrosine-protein kinase FLT3 (FLT3, Homo sapiens, UniProt P36888, D835V) | binding, competition with immobilised ligand | 1 µM | 49
CN1CCN(c2ccc(Nc3nccc(-c4cccc([N+](=O)[O-])c4)n3)cc2C(F)(F)F)CC1 | FLT3 K663Q | binding | 10 µM | 0.2
CNC(=O)[C@@H]1CC[C@@H](n2c(-c3ccc4cnccc4c3)nc3ccc(C(=O)NCc4cccc(C(N)=O)c4)cc32)C1 | FLT3 D835Y | binding, competition with immobilised ligand | 1 µM | 100
O=C(NCCCC1CCCCC1)c1ccc(CNC(=O)c2cnn(-c3ccccc3)c2C(F)(F)F)cc1 | FLT3 D835V/ITD | cell-free assay, competition with immobilised ligand | 0.1 µM | 100
COc1cnc(Nc2cccc(S(N)(=O)=O)c2)nc1N1CCN(c2ccccc2)C(=O)C1 | FLT3 D835H | binding, competition with immobilised ligand | 1 µM | 93
O=C(c1ccc(Nc2ncc(Cl)c(-c3ccc(Cl)s3)n2)cc1)N1CCC(N2CCCC2)CC1 | FLT3 N841I | binding, competition with immobilised ligand | 1 µM | 0.4
